Test: Toxicity liver stage against HepG2, at 10uM
Type: cell-based
Set-up: test concentration 10 uM, cell line HepG2-A16-CD81EGFP
Details: human, HepG2-A16-CD81EGFP cells; read-out: INHIBITION
How it was run: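 Uninfected HepG2-A16-CD81EGFP cells, 3 × 10^3 per well, 1536-well, plated on prespotted compound at 10 μM final, parasite-free screening media added to match infected plates; puromycin 10 μM positive, DMSO 0.5% negative; run in parallel with 48 h PbLuc assay at 37 °C, 5% CO2; viability by CellTiter-Glo luminescence, normalized to controls.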

Row | SMILES | cytotoxicity at 10 µM
1 | COc1ccccc1C(=O)Nc1ccc([C@@H](O)[C@H]2COCC(=O)N2)cc1 | 1.17%
2 | CN1C[C@@H](NC(=O)C2CC2)C[C@H]1c1nc(-c2cnccn2)no1 | 0.611%
3 | O=C(NCCO)c1cc(-c2ccc3c(c2)CCO3)n[nH]1 | -11.9%
4 | COCCNc1nc(N2CCCC2)nc2nccnc12 | 0.649%
5 | COc1ccc(NC(=O)c2nc(C)sc2C(C)C)cn1 | 0.847%
6 | Cn1c(CN2CCOCC2)cc(=O)c(O)c1CN1CCCC1 | -1.07%
7 | COc1ncccc1C(=O)N1CC(c2nc(-c3cccs3)no2)C1 | -21.5%
8 | Cc1nccn1-c1ccc(=O)n(CCNC(=O)c2ccccn2)n1 | -11.3%
9 | CC(=O)N1CCc2[nH]c(=O)ccc2C1 | 0.351%
10 | O=C1Nc2ccccc2C1C1CCN(C(=O)C2CC2)CC1 (stereo unspecified) | -1.24%
11 | O=C(C1CCCC1)N1C[C@@H]2CCNC[C@@H]21 | -0.155%
12 | CCOCc1cnc2n1CCN(C(=O)C1=CCCC1)C2C (stereo unspecified) | -2.42%
13 | CN(C)CC(=O)N1C[C@@H](Oc2ccccn2)[C@H]2OCCC[C@H]21 | 9.11%
14 | CCc1ccc(-n2nnc(C(=O)O)c2-c2ccncc2)cc1 | 3.02%
15 | O=C(Cn1ccc2ccc(F)cc21)NCc1ccc(C(=O)O)cc1 | 6.86%
16 | Cn1ncc(C(=O)O)c1C(=O)Nc1nc2ccc(Br)cc2s1 | 12.5%
17 | Cn1ncc(Cl)c1C(=O)NCCN1CCC(O)(c2ccc(F)cc2)CC1 | 4.71%
18 | Cc1cc(N2CCN(C(=O)c3cccnc3)CC2)nc(C)n1 | 4.28%
19 | NC(=O)c1cn[nH]c1C1CCCN1C(=O)c1ccccc1 (stereo unspecified) | 0.00505%
20 | CCC(CN1CCOCC1)NC(=O)Cc1c(C)[nH]c2cc(C)cc(C)c12 (stereo unspecified) | 19.6%
21 | CC(C)c1ncc(CN2CCOC(C(=O)Nc3ccccc3)C2)cn1 (stereo unspecified) | -25.3%
22 | Cc1ccc(-c2cc(N)c(=O)n(CC(=O)NC3CCCC3)n2)s1 | -20.3%
23 | CC(=O)N1CCCC(Cc2cnc(C(=O)N3CCC(C)CC3)cn2)C1 (stereo unspecified) | 4.82%

Row | SMILES | cytotoxicity at 10 µM
24 | CC(C)Nc1nnc(SCc2nnc(C(C)(C)C)o2)s1 | -0.386%
25 | O=c1oc(-c2cccs2)nn1CC1(O)CCCCC1 | 8.52%
26 | CC(C)c1nc(C2CCCN2C(=O)c2cc(Cl)c[nH]2)no1 (stereo unspecified) | 0.585%
27 | N#Cc1ccc(S(=O)(=O)NC(=O)C2CC(c3ccccc3)=NO2)cc1 (stereo unspecified) | 0.462%
28 | COCC(O)CN1CCC(NC(=O)c2cccc(C)c2)CC1 (stereo unspecified) | 1.44%
29 | COc1ccc(Br)cc1S(=O)(=O)N(C)Cc1ccc(N(C)C)cc1 | -7.59%
30 | O=C(NCCNc1ncccn1)NCCSC(F)(F)F | 5.81%
31 | CSC(C)C(=O)NS(=O)(=O)CCc1ccccc1 (stereo unspecified) | 2.88%
32 | Cc1cc(NC(=O)NC(C)CO)ccc1OCC(F)(F)F (stereo unspecified) | 5.2%
33 | CC(C)(C)c1nc(CNc2cc3c(cc2Cl)NC(=O)CO3)no1 | -0.438%
34 | N#Cc1cccc(OCc2ccoc2C(=O)N2CCCCCC2)c1 | 9.91%
35 | CSc1ccc(C(C)NC(=O)c2cc(C)on2)cc1 (stereo unspecified) | 6.01%
36 | CC(=O)c1ccc(C(=O)NCc2ccnc(N(C)C)n2)cc1 | 0.69%
37 | Cc1cc(C)cc(N(C)S(=O)(=O)c2cc3c(c(C(=O)O)c2)OCCO3)c1 | -4.02%
38 | Cn1cc(C(=O)CC2CCCN2C(=O)c2ccc(Cl)cn2)cn1 (stereo unspecified) | -9.23%
39 | CCNC(=O)NC(=O)CNC(C)(CC)c1nccs1 (stereo unspecified) | 7.93%
40 | O=c1[nH]c(CN2CCN(CC(F)(F)F)CC2)nc2ccccc12 | 10.2%
41 | CCc1nc(CCNC(=O)NC2CCN(C(C)C)C2)sc1C (stereo unspecified) | -7.63%
42 | CC(C(=O)Nc1ccc(Cl)cn1)N1CCc2nn(C)c(=O)cc2C1 (stereo unspecified) | 4.81%
43 | CS(=O)(=O)c1ccc(OCCNCc2cccc(Cl)c2)cc1 | -4.43%
44 | CCc1csc(C2CCCN(C(=O)c3ccncc3)C2)n1 (stereo unspecified) | 5.9%
45 | CC(C)(CNC(=O)C(C)(C)c1ccccc1F)C(N)=O | 6.38%
46 | Cc1noc(CNc2cccc(C(=O)N3CCCC(O)C3)c2)n1 (stereo unspecified) | -0.961%

Row | SMILES | cytotoxicity at 10 µM
47 | O=C(NCCO)NCC(c1ccccc1)N1CCc2sccc2C1 (stereo unspecified) | 1.96%
48 | CC(NC(=O)Nc1nccs1)c1ccncc1 (stereo unspecified) | -9.98%
49 | Cc1nc(NC(=O)COCC(F)(F)F)ccc1Br | 9.44%
50 | CN(CC(=O)NCC(=O)Nc1ccc(F)cc1)Cc1cccs1 | 0.369%
51 | N#Cc1cccc(S(=O)(=O)NC(=O)COCC(F)(F)F)c1 | -0.828%
52 | CNC(=O)c1cccnc1N1CCC(OCc2ccccc2)CC1 | 2.49%
53 | CCN(Cc1cccc(F)c1)c1ccc2nnnn2n1 | 15.4%
54 | N#Cc1ccc(NCCCOCC2CCCO2)c(F)c1 (stereo unspecified) | 0.536%
55 | CSC(C)(C)CNC(=O)NCC[S+]([O-])c1ccccc1F (stereo unspecified) | -11.6%
56 | c1ccc(-c2noc(C3CCN(CCn4cccn4)CC3)n2)cc1 | 2.86%
57 | O=C(C1CC(=O)N(c2ccccc2Br)C1)N1CCC2(CC1)OCCO2 (stereo unspecified) | 11.3%
58 | O=C(NCC1CC1)Nc1cccc(N2CCN(CC3CC3)CC2)c1 | -13.3%
59 | Cc1c(C(=O)NCC2CCN(C)C2)n(C)c2c(C)cccc12 (stereo unspecified) | 10.1%
60 | O=C1CCCCCN1CCC(=O)N1CCCC(c2ccn[nH]2)C1 (stereo unspecified) | 9.01%
61 | Cc1n[nH]c(C)c1CCN(C)C(=O)c1ccc(CN2CCCCC2)cc1 | -9.9%
62 | CN(C)CC1(O)CCCN(Cc2cnc(-c3ccco3)nc2)CC1 (stereo unspecified) | -8.58%
63 | Cc1cccc(NC(=O)N2CCOCC(CN(C)C)C2)c1C (stereo unspecified) | 14.7%
64 | Cc1ccc(F)cc1-n1c(COC(C)C)n[nH]c1=O | 4.72%
65 | CSc1ccc(C(=O)C2CCCN(C(=O)CCn3cnnn3)C2)cc1 (stereo unspecified) | 6.03%
66 | OC1CCN(CCNc2ncc3c(n2)CCN3c2ccccc2)CC1 | 5.84%
67 | COc1ccc(CCCC(=O)N2C[C@H](C3CC3)[C@@H](N(C)C)C2)cc1 | 0.624%
68 | C=C(C)COc1ccc(C(=O)NCC2CC(CC)=NO2)cc1 (stereo unspecified) | -48.2%
69 | COc1ccccc1OC1CCN(Cc2cccnc2)CC1 | -1.7%

Row | SMILES | cytotoxicity at 10 µM
70 | Cc1cc(C)c2c(C(=O)N(C)C)cc(-c3cnc(N)nc3)nc2c1 | -8.87%
71 | CN1CCC(N(C)C[C@H]2CC[C@@H](Cc3ccc4occc4c3)O2)CC1 | -9.27%
72 | COc1cc(NC2CCS(=O)(=O)CC2)ncn1 | -3.71%
73 | COc1ncc(CN(C)C(C)c2cccnc2)cn1 (stereo unspecified) | 13%
74 | C[C@@H]1CN(Cc2nc(C(N)=O)no2)CC[C@@]1(O)C1CC1 | -50.3%
75 | CC(C)=CCN1CCc2onc(-c3ccc(F)c(F)c3)c2C1 | 5.67%
76 | CN(Cc1csc(-c2cccs2)n1)Cc1ncccc1C(=O)O | -11.5%
77 | CCc1cnc(C)nc1NCC(O)CN1CCCCCC1 (stereo unspecified) | 3.26%
78 | Cn1ccnc1SCCNC1CCN(c2ncccn2)CC1 | -7.63%
79 | CCc1cc(NCCc2cc(F)cc(F)c2)n2nccc2n1 | 19.5%
80 | CN(C(=O)c1ccc(C2CCCO2)s1)C1CCS(=O)(=O)CC1 (stereo unspecified) | 1.72%
81 | Cc1ccc(CN2CCN(Cc3ccc4nonc4c3)CC2=O)cc1 | -1.9%
82 | C[C@@H]1CN(Cc2nnc(-c3cccnc3)o2)CC[C@]1(C)O | 10.1%
83 | CN(Cc1noc(C2CC2)n1)C1CCCN(c2cccnn2)C1 (stereo unspecified) | -2.66%
84 | CCn1cc(CN2CCCN(C(=O)CCSC)CC2)cn1 | -1.11%
85 | Cc1cc(C2CCCN2Cc2ccc(S(=O)(=O)N(C)C)o2)on1 (stereo unspecified) | -4.11%
86 | Cc1nn(C)c(N(C)C)c1CNCCCN(C(C)C)S(C)(=O)=O | 1.07%
87 | CN(C)c1cc2c(nn1)CCN(C(=O)Cc1ccc3c(c1)CCC3)C2 | -5.98%
88 | Cn1cnc2c1CCN(Cc1csc(-c3ccco3)n1)C2 | -17.4%
89 | Cc1ccc(O)c(C(=O)N2CCCC(NC(=O)C(C)C)C2)c1 (stereo unspecified) | -0.988%
90 | Cc1cnn(CC2CCCN2C(=O)c2ccccc2-n2cccn2)c1 (stereo unspecified) | -4.16%
91 | Cc1noc(C(C)C)c1C(=O)NCc1cccc(N(C)C)c1 | -1.91%
92 | CN(C)c1cc(CNC(=O)Nc2ccc(S(C)(=O)=O)nc2)ccn1 | 0.71%

Row | SMILES | cytotoxicity at 10 µM
93 | CC(C)(C)n1cc(C(=O)N2CCCN(Cc3cccs3)CC2)cn1 | -5.95%
94 | CNc1nc(CNC(=O)Nc2ccccc2SC)cs1 | -7.95%
95 | O=C(CCCc1ncc(-c2ccccc2)o1)N1CCN(CCO)CC1 | -4.69%
96 | OC(COc1ccccc1)CN1CCc2c(ncn2C2CC2)C1 (stereo unspecified) | 2.48%
97 | Cc1cc(C)n(CC2CCCCN2C(=O)c2ccc3nncn3c2)n1 (stereo unspecified) | 0.168%
98 | CC(=O)N1CCN(C(=O)C(C)n2cncn2)CC1 (stereo unspecified) | 1.64%
99 | CCc1n[nH]c(C2CN(C(=O)c3ccsc3)CCO2)n1 (stereo unspecified) | 2.24%
100 | CCn1nc(C)cc1C(=O)Nc1cc(F)ccc1OCC1CCCO1 (stereo unspecified) | 2.89%
101 | Cc1ccnn1CCC(=O)N1CCCC1c1cc2cccnc2[nH]1 (stereo unspecified) | 9.17%
102 | O=C(CCN1CCCC1)Nc1c2c(cc3c1CCC3)CCC2 | 6.3%
103 | Cc1occc1C(=O)N1Cc2nccn2CC(CN2CCOCC2)C1 (stereo unspecified) | -117%
104 | O=C(NCc1ccco1)[C@@H]1CC[C@@H]2[C@@H](CCN2Cc2ccc(F)cc2)O1 | -0.748%
105 | O=C(C1CCC1)N1C[C@@H]2CCN(c3cccnc3)C[C@@H]2C1 | -2.13%
106 | CNC(=O)[C@@H](c1ccccc1OC)N1CCC[C@H]1C(=O)NCCN(C)C | -5.12%
107 | CC(=O)N1CC(=O)N(c2cnn(C)c2)CC12CCN(Cc1cccs1)C2 (stereo unspecified) | 2.26%
108 | CCN1CCn2c(C)cnc2C12CCN(C(=O)NC)CC2 | 0.906%
109 | CS(=O)(=O)N[C@@H]1CN(Cc2ccco2)C[C@@H]2CCCO[C@@H]21 | 6.15%
110 | CO[C@@H]1CCN(Cc2cnn(C)c2)[C@@H]2CN(Cc3cccnc3)C[C@@H]21 | 8.47%
111 | O=C(Nc1ccccc1)[C@H]1C[C@H]2CN(S(=O)(=O)c3ccccc3)C[C@@H]1O2 | 5.8%

— ChEMBL document CHEMBL4513216, “Probing the Open Global Health Chemical Diversity Library for Multistage-Active Starting Points for Next-Generation Antimalarials” (ACS Infect Dis, 2020)
